Converted amounts (≈) assume the structure as drawn. The source made the active and inactive calls. No cut-off for these calls is given here.
Columns and labels:
Staphylococcus aureus [1] = assay: Antibacterial activity against Staphylococcus aureus MTCC 96 at 1000 ug/disc after 24 hrs by disc diffusion assay; assay type: functional; conditions: MTCC 96, 24 h, read-out: IZ
In short: (§1)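 Disc diffusion on Mueller Hinton agar. Cultures (about 10^4 CFU/ml) were swabbed on and dried 10 min. Discs loaded at 1000 µg/disc were left 30 min at room temperature for diffusion, with a solvent negative control. Plates were incubated 24 h at 37 °C. Inhibition zones were measured in mm, and the experiment was done twice.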

[2] = system: Salmonella enterica subsp. enterica serovar Paratyphi B; assay: Antibacterial activity against Salmonella paratyphi B at 1000 ug/disc after 24 hrs by disc diffusion assay; assay type: functional; conditions: read-out: IZ
In short: (§2)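 Disc diffusion on Mueller Hinton agar. Bacteria were grown 24 h at 37 °C in MHB and diluted to about 10^4 CFU/ml, swabbed onto plates and dried 10 min. Discs were loaded at 1000 μg/disc and held 30 min at room temperature for diffusion. Solvent served as negative control. After 24 h at 37 °C, inhibition zones were read in mm; run twice.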

Botrytis cinerea [3] = assay: Antifungal activity against Botrytis cinerea at 1000 ug/disc after 48 hrs by disc diffusion assay; assay type: functional; conditions: read-out: IZ
In short: (§3)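 Fungal disc diffusion with inoculum from SDA spores (filamentous) or SDB culture (yeast). Test cultures were swabbed on agar, and discs at 1000 µg/disc were left 30 min at room temperature, with a solvent negative control. Plates were incubated 48 h at 27 °C. Zone of inhibition was measured in mm, and the experiment was repeated twice.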

Micrococcus luteus [4] = assay: Antibacterial activity against Micrococcus luteus at 1000 ug/disc after 24 hrs by disc diffusion assay; assay type: functional; conditions: read-out: IZ; in short: as §1
Proteus vulgaris [5] = assay: Antibacterial activity against Proteus vulgaris MTCC 1771 at 1000 ug/disc after 24 hrs by disc diffusion assay; assay type: functional; conditions: MTCC 1771, 24 h, read-out: IZ; in short: as §1
Salmonella typhimurium [6] = assay: Antibacterial activity against Salmonella Typhimurium MTCC 1251 at 1000 ug/disc after 24 hrs by disc diffusion assay; assay type: functional, Salmonella enterica subsp. enterica serovar Typhimurium; conditions: Salmonella enterica, MTCC 1251, 24 h; read-out: IZ; in short: as §1
Candida albicans [7] = assay: Antifungal activity against Candida albicans MTCC 227 at 1000 ug/disc after 48 hrs by disc diffusion assay; assay type: functional; conditions: MTCC 227, 48 h, read-out: IZ; in short: as §3
Proteus vulgaris [8] = assay: Antibacterial activity against Proteus vulgaris MTCC 1771 after 24 hrs by twofold serial dilution method; assay type: functional; conditions: MTCC 1771, 24 h
In short: (§4)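 Bacteria grown in Mueller Hinton broth for 24 h at 37 °C and diluted to about 10^4 CFU/ml. Compound in 2% DMSO was serially diluted two-fold (1000 to 15.62 µg/ml) in medium in 96-well plates and inoculated. Plates were incubated 24 h at 37 °C. 5 µl of broth was spotted onto MHA, and MIC was taken as the lowest concentration with no visible growth on agar.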

Klebsiella aerogenes [9] = assay: Antibacterial activity against Enterobacter aerogenes MTCC 111 at 1000 ug/disc after 24 hrs by disc diffusion assay; assay type: functional; conditions: MTCC 111, 24 h, read-out: IZ; in short: as §1
Klebsiella pneumoniae [10] = assay: Antibacterial activity against Klebsiella pneumoniae MTCC 109 after 24 hrs by twofold serial dilution method; assay type: functional; conditions: MTCC 109, 24 h; in short: as §4
Micrococcus luteus [11] = assay: Antibacterial activity against Micrococcus luteus after 24 hrs by twofold serial dilution method; assay type: functional; in short: as §4
Staphylococcus aureus [12] = assay: Antibacterial activity against methicillin-resistant Staphylococcus aureus after 24 hrs by twofold serial dilution method; assay type: functional
In short: (§5)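 Broth microdilution in MHB following the standard bacterial reference method. Compound was dissolved in DMSO (2%) and serially diluted two-fold from 1000 to 15.62 µg/ml in 96-well plates, with an inoculum of about 10^4 CFU/ml. Streptomycin and ciprofloxacin were positive controls. After 24 h at 37 °C, 5 µl of broth was subcultured on MHA. MIC was the lowest concentration without visible growth on agar.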

Botrytis cinerea [13] = assay: Antifungal activity against Botrytis cinerea after 48 to 72 hrs by twofold serial dilution method; assay type: functional
In short: (§6)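 Broth two-fold serial dilution, 1000 to 15.62 µg/ml, with compound dissolved in 2% DMSO, in 96-well plates. Filamentous fungal spores came from 10-day SDA slants at 28 °C, and yeast from SDB grown 48 h at 28 °C. Incubation was 48-72 h at 28 °C. MIC was the lowest concentration with no visible fungal growth.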

[14] = Antifungal activity against Malassezia pachydermatis after 48 to 72 hrs by twofold serial dilution method; assay type: functional; in short: as §6
[15] = system: Salmonella enterica subsp. enterica serovar Paratyphi B; assay: Antibacterial activity against Salmonella paratyphi B after 24 hrs by twofold serial dilution method; assay type: functional; in short: as §5
Candida albicans [16] = assay: Antifungal activity against Candida albicans MTCC 227 after 48 to 72 hrs by twofold serial dilution method; assay type: functional; in short: as §6
Klebsiella pneumoniae [17] = assay: Antibacterial activity against Klebsiella pneumoniae MTCC 109 at 1000 ug/disc after 24 hrs by disc diffusion assay; assay type: functional; conditions: MTCC 109, 24 h, read-out: IZ; in short: as §1
Staphylococcus aureus [18] = assay: Antibacterial activity against Staphylococcus aureus MTCC 96 after 24 hrs by twofold serial dilution method; assay type: functional; conditions: MTCC 96, 24 h; in short: as §4
Salmonella typhimurium [19] = assay: Antibacterial activity against Salmonella Typhimurium MTCC 1251 after 24 hrs by two-fold serial dilution method; assay type: functional, Salmonella enterica subsp. enterica serovar Typhimurium; conditions: Salmonella enterica, MTCC 1251, 24 h; in short: as §4
Klebsiella aerogenes [20] = assay: Antibacterial activity against Enterobacter aerogenes MTCC 111 after 24 hrs by twofold serial dilution method; assay type: functional; conditions: MTCC 111, 24 h; in short: as §4
[21] = Antifungal activity against Malassezia pachydermatis at 1000 ug/disc after 48 hrs by disc diffusion assay; assay type: functional; in short: as §3
Staphylococcus aureus [22] = assay: Antibacterial activity against methicillin-resistant Staphylococcus aureus at 1000 ug/disc after 24 hrs by disc diffusion assay; assay type: functional; conditions: read-out: IZ; in short: as §2
Micrococcus luteus [23] = assay: Antibacterial activity against Micrococcus luteus at 10 ug/disc after 24 hrs by disc diffusion assay; assay type: functional; conditions: read-out: IZ
In short: (§7)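 Streptomycin positive-control discs (10 µg/disc) on Mueller Hinton agar swabbed with bacterial culture (about 10^4 CFU/ml). Discs stood 30 min at room temperature, then plates were incubated 24 h at 37 °C. Zones of inhibition were recorded in mm, and the experiment was repeated twice.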

Staphylococcus aureus [24] = assay: Antibacterial activity against methicillin-resistant Staphylococcus aureus at 10 ug/disc after 24 hrs by disc diffusion assay; assay type: functional; conditions: read-out: IZ
In short: (§8)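 Streptomycin positive-control discs at 10 μg/disc on Mueller Hinton agar, swabbed with bacteria grown 24 h at 37 °C in MHB and diluted to about 10^4 CFU/ml. Discs stood 30 min at room temperature, then plates were incubated 24 h at 37 °C. Inhibition zones were measured in mm; experiment repeated twice.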

Klebsiella pneumoniae [25] = assay: Antibacterial activity against Klebsiella pneumoniae MTCC 109 at 10 ug/disc after 24 hrs by disc diffusion assay; assay type: functional; conditions: MTCC 109, 24 h, read-out: IZ; in short: as §7
Staphylococcus aureus [26] = assay: Antibacterial activity against Staphylococcus aureus MTCC 96 at 10 ug/disc after 24 hrs by disc diffusion assay; assay type: functional; conditions: MTCC 96, 24 h, read-out: IZ; in short: as §7
Klebsiella aerogenes [27] = assay: Antibacterial activity against Enterobacter aerogenes MTCC 111 at 10 ug/disc after 24 hrs by disc diffusion assay; assay type: functional; conditions: MTCC 111, 24 h, read-out: IZ; in short: as §7
Proteus vulgaris [28] = assay: Antibacterial activity against Proteus vulgaris MTCC 1771 at 10 ug/disc after 24 hrs by disc diffusion assay; assay type: functional; conditions: MTCC 1771, 24 h, read-out: IZ; in short: as §7
Salmonella typhimurium [29] = assay: Antibacterial activity against Salmonella Typhimurium MTCC 1251 at 10 ug/disc after 24 hrs by disc diffusion assay; assay type: functional, Salmonella enterica subsp. enterica serovar Typhimurium; conditions: Salmonella enterica, MTCC 1251, 24 h; read-out: IZ; in short: as §7
[30] = system: Salmonella enterica subsp. enterica serovar Paratyphi B; assay: Antibacterial activity against Salmonella paratyphi B at 10 ug/disc after 24 hrs by disc diffusion assay; assay type: functional; conditions: read-out: IZ; in short: as §8
Micrococcus luteus [31] = assay: Ratio of ciprofloxacin MIC to compound MIC for Micrococcus luteus; assay type: functional
Candida albicans [32] = assay: Ratio of fluconazole MIC to compound MIC for Candida albicans MTCC 227; assay type: functional
Staphylococcus aureus [33] = assay: Ratio of ciprofloxacin MIC to compound MIC for methicillin-resistant Staphylococcus aureus; assay type: functional
Staphylococcus aureus [34] = assay: Ratio of streptomycin MIC to compound MIC for methicillin-resistant Staphylococcus aureus; assay type: functional
Salmonella typhimurium [35] = assay: Ratio of ciprofloxacin MIC to compound MIC for Salmonella Typhimurium MTCC 1251; assay type: functional, Salmonella enterica subsp. enterica serovar Typhimurium

Structure (SMILES)	zone of inhibition at 1000 µg/disc (Staphylococcus aureus [1]) [mm]	zone of inhibition at 1000 µg/disc [2] [mm]	zone of inhibition at 1000 µg/disc (Botrytis cinerea [3]) [mm]	zone of inhibition at 1000 µg/disc (Micrococcus luteus [4]) [mm]	zone of inhibition at 1000 µg/disc (Proteus vulgaris [5]) [mm]	zone of inhibition at 1000 µg/disc (Salmonella typhimurium [6]) [mm]	zone of inhibition at 1000 µg/disc (Candida albicans [7]) [mm]	MIC (Proteus vulgaris [8]) [µg/mL]	zone of inhibition at 1000 µg/disc (Klebsiella aerogenes [9]) [mm]	MIC (Klebsiella pneumoniae [10]) [µg/mL]	MIC (Micrococcus luteus [11]) [µg/mL]	MIC (Staphylococcus aureus [12]) [µg/mL]	MIC (Botrytis cinerea [13]) [µg/mL]	MIC [14] [µg/mL]	MIC [15]	MIC (Candida albicans [16]) [µg/mL]	zone of inhibition at 1000 µg/disc (Klebsiella pneumoniae [17]) [mm]	MIC (Staphylococcus aureus [18]) [µg/mL]	MIC (Salmonella typhimurium [19]) [µg/mL]	MIC (Klebsiella aerogenes [20]) [µg/mL]	further results
CN1CC2=C(C(=O)c3ccccc3C2=O)C12C(=O)Nc1ccccc12 (stereo not given)	15	10	10	13	11	12	10	250 (≈ 757 µM)	10	125 (≈ 378 µM)	125 (≈ 378 µM)	250 (≈ 757 µM)	125 (≈ 378 µM)	250 (≈ 757 µM)	250 µg/mL (≈ 757 µM)	125 (≈ 378 µM)	13	62.5 (≈ 189 µM)	125 (≈ 378 µM)	250 (≈ 757 µM)	inhibition zone (IZ) [21]: 11 mm; zone of inhibition at 1000 µg/disc (Staphylococcus aureus [22]): 10 mm
CN[C@@H]1[C@H](O[C@H]2[C@H](O[C@H]3[C@H](O)[C@@H](O)[C@H](N=C(N)N)[C@@H](O)[C@@H]3N=C(N)N)O[C@@H](C)[C@]2(O)C=O)O[C@@H](CO)[C@H](O)[C@H]1O [STREPTOMYCIN]								6.25 (≈ 10.7 µM)		6.25 (≈ 10.7 µM)	6.25 (≈ 10.7 µM)	> 100			inactive			6.25 (≈ 10.7 µM)	30 (≈ 51.6 µM)	25 (≈ 43 µM)	zone of inhibition at 10 µg/disc (Micrococcus luteus [23]): 23 mm; zone of inhibition at 10 µg/disc (Staphylococcus aureus [24]): 20 mm; zone of inhibition at 10 µg/disc (Klebsiella pneumoniae [25]): 20 mm; zone of inhibition at 10 µg/disc (Staphylococcus aureus [26]): 16 mm; zone of inhibition at 10 µg/disc (Klebsiella aerogenes [27]): 22 mm; zone of inhibition at 10 µg/disc (Proteus vulgaris [28]): 22 mm; zone of inhibition at 10 µg/disc (Salmonella typhimurium [29]): 23 mm; zone of inhibition at 10 µg/disc [30]: 17 mm
CC(=O)N1C(=O)C2(C3=C(CN2C)C(=O)c2ccccc2C3=O)c2ccccc21 (stereo not given)	18	28	15	22	26	24	18	< 15.6	21	15.6 (≈ 41.9 µM)	15.6 (≈ 41.9 µM)	62.5 (≈ 168 µM)	125 (≈ 336 µM)	15.6 (≈ 41.9 µM)	< 15.6 µg/mL	31.2 (≈ 83.9 µM)	24	31.2 (≈ 83.9 µM)	15.6 (≈ 41.9 µM)	15.6 (≈ 41.9 µM)	Ratio (Micrococcus luteus [31]): >6.4; Ratio (Candida albicans [32]): >3.2; Ratio (Staphylococcus aureus [33]): >1.6; Ratio (Staphylococcus aureus [34]): >1.6; inhibition zone (IZ) [21]: 19 mm; Ratio (Salmonella typhimurium [35]): >6.4; zone of inhibition at 1000 µg/disc (Staphylococcus aureus [22]): 16 mm
